Reference: ChEMBL document CHEMBL3085623, “Oridonin ring A-based diverse constructions of enone functionality: identification of novel dienone analogues effective for highly aggressive breast cancer by inducing apoptosis” (J Med Chem, 2013)
Active and inactive are the calls of the source. The rule behind the calls is not given here.

Experiments:
MDA-MB-231 [1] = test: Induction of apoptosis in human MDA-MB-231 cells assessed as dead cells at 5 uM after 24 hrs using FITC-annexin V and propidium iodide staining by flow cytometry (reference value: 0.3 to 1.00 %); type: functional
MDA-MB-231 [2] = test: Induction of apoptosis in human MDA-MB-231 cells assessed as late apoptotic cells at 10 uM after 24 hrs using FITC-annexin V and propidium iodide staining by flow cytometry (reference value: 5.5 to 11.0 %); type: functional
MDA-MB-231 [3] = test: Induction of apoptosis in human MDA-MB-231 cells assessed as caspase3 activation after 48 hrs by Western blot analysis; type: functional, cell-based
Method in brief: (§1)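 MDA-MB-231 cells treated 48 h with DMSO or compound. Lysates quantified by Bradford; 30 μg protein run on SDS-PAGE and transferred to PVDF. Blocked in 5% milk, then probed overnight: anti-Bcl-2 1:200, Bax 1:1000, PARP 1:10000, NF-κB p65 1:2000, caspase-3 1:1000, β-actin 1:20000. ECL detection.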

MDA-MB-231 [4] = test: Induction of apoptosis in human MDA-MB-231 cells assessed as downregulation of Bcl2 level at 2.5 to 10 uM after 48 hrs by Western blot analysis; type: functional, cell-based; method in brief: as §1
MDA-MB-231 [5] = test: Induction of apoptosis in human MDA-MB-231 cells assessed as late apoptotic cells at 5 uM after 24 hrs using FITC-annexin V and propidium iodide staining by flow cytometry (reference value: 5.5 to 11.0 %); type: functional
MDA-MB-231 [6] = test: Induction of apoptosis in human MDA-MB-231 cells assessed as live cells at 1 uM after 24 hrs using FITC-annexin V and propidium iodide staining by flow cytometry (reference value: 83.45 to 89.30 %); type: functional
MDA-MB-231 [7] = test: Induction of apoptosis in human MDA-MB-231 cells assessed as live cells at 10 uM after 24 hrs using FITC-annexin V and propidium iodide staining by flow cytometry (reference value: 83.45 to 89.30 %); type: functional
MDA-MB-231 [8] = test: Induction of apoptosis in human MDA-MB-231 cells assessed as dead cells at 1 uM after 24 hrs using FITC-annexin V and propidium iodide staining by flow cytometry (reference value: 0.3 to 1.00 %); type: functional
MDA-MB-231 [9] = test: Antiproliferative activity against human MDA-MB-231 cells after 48 hrs by MTT assay; type: functional, cell-based; details: MDA-MB-231, 48 h
Method in brief: (§2)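 Seeded at 1 × 10^4 cells/well, then exposed to DMSO or compound at 0.01, 0.1, 1, 5, 10 and 100 μM for 48 h. MTT (5 mg/mL in PBS) added for a further 4 h, formazan dissolved in DMSO, OD read at 550 nm. Quadruplicate wells per concentration. IC50 from curve fitting; mean ± SE of three independent experiments.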

Mus musculus = test: Toxicity in human MDA-MB-231 cells xenografted nude mouse assessed as change body weight at 5 mg/kg, ip administered 5 days per week for 10 days; type: organism-based; design: dose 5 mg/kg, route intraperitoneal; details: in vivo
Method in brief: (§3)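 Female nude mice, 4–6 weeks old, kept in a barrier unit on a 12 h light-dark cycle. Each mouse received 2.5 × 10^6 freshly harvested MDA-MB-231 cells in 100 μL PBS into the 3rd mammary fat pad. Mice were randomized into 3 groups. Once tumors reached 200 mm3, dosing was 5 mg/kg ip, 5 days/week for 10 days, in 50% DMSO/50% PEG. Tumor volume (0.5 × L × W2) and body weight were measured daily. One-way ANOVA.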

MDA-MB-231 [10] = test: Induction of apoptosis in human MDA-MB-231 cells assessed as upregulation of Bax level at 2.5 to 10 uM after 48 hrs by Western blot analysis; type: functional, cell-based; method in brief: as §1
MDA-MB-231 [11] = test: Induction of apoptosis in human MDA-MB-231 cells assessed as late apoptotic cells at 1 uM after 24 hrs using FITC-annexin V and propidium iodide staining by flow cytometry (reference value: 5.5 to 11.0 %); type: functional
cells = details: Homo sapiens, NCI/ADR-RES, 48 h
MDA-MB-231 [12] = test: Induction of apoptosis in human MDA-MB-231 cells assessed as live cells at 5 uM after 24 hrs using FITC-annexin V and propidium iodide staining by flow cytometry (reference value: 83.45 to 89.30 %); type: functional
MDA-MB-231 [13] = test: Induction of apoptosis in human MDA-MB-231 cells assessed as early apoptotic cells at 5 uM after 24 hrs using FITC-annexin V and propidium iodide staining by flow cytometry (reference value: 4.55 to 4.85 %); type: functional
HMEC = test: Growth inhibition of human HMEC cells after 24 hrs
MDA-MB-231 [14] = test: Induction of apoptosis in human MDA-MB-231 cells assessed as PARP cleavage after 48 hrs by Western blot analysis; type: functional, cell-based; method in brief: as §1
MDA-MB-231 [15] = test: Induction of apoptosis in human MDA-MB-231 cells assessed as downregulation of p65 NF-kappaB level at 2.5 to 10 uM after 48 hrs by Western blot analysis; type: functional, cell-based; method in brief: as §1
MDA-MB-231 [16] = test: Induction of apoptosis in human MDA-MB-231 cells assessed as early apoptotic cells at 10 uM after 24 hrs using FITC-annexin V and propidium iodide staining by flow cytometry (reference value: 4.55 to 4.85 %); type: functional
MDA-MB-231 [17] = test: Induction of apoptosis in human MDA-MB-231 cells assessed as dead cells at 10 uM after 24 hrs using FITC-annexin V and propidium iodide staining by flow cytometry (reference value: 0.3 to 1.00 %); type: functional
MDA-MB-231 [18] = test: Antitumor activity against human MDA-MB-231 cells xenografted in nude mouse assessed as inhibition of tumor growth at 5 mg/kg, ip administered 5 days per week for 10 days; type: functional, organism-based; design: dose 5 mg/kg; method in brief: as §3
MCF7 = test: Antiproliferative activity against human MCF7 cells after 48 hrs by MTT assay; type: functional, cell-based; details: MCF7, 48 h; method in brief: as §2
MDA-MB-231 [19] = test: Induction of apoptosis in human MDA-MB-231 cells after 24 hrs using FITC-annexin V and propidium iodide staining by flow cytometry; type: functional, cell-based
MDA-MB-231 [20] = test: Inhibition of colony formation of human MDA-MB-231 cells at 0.625 to 10 uM after 2 weeks by crystal violet staining-based GelCount method; type: functional, cell-based
Method in brief: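 MDA-MB-231 cells seeded at 800/well and left 24 h. Then treated with 0.625–10 μM compound or DMSO, medium with compound renewed every 72 h for two weeks. Stained with 0.01% crystal violet for 10 min after PBS washes. Whole-well density quantified on GelCount. Triplicate; SD; one-way ANOVA.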

MDA-MB-231 [21] = test: Induction of apoptosis in human MDA-MB-231 cells assessed as early apoptotic cells at 1 uM after 24 hrs using FITC-annexin V and propidium iodide staining by flow cytometry (reference value: 4.55 to 4.85 %); type: functional
MDA-MB-231 [22] = test: Induction of apoptosis in human MDA-MB-231 cells assessed as downregulation of PARP level at 10 to 30 uM after 48 hrs by Western blot analysis; type: functional, cell-based; method in brief: as §1
MDA-MB-231 [23] = test: Induction of apoptosis in human MDA-MB-231 cells assessed as downregulation of Bcl2 level at 10 to 30 uM after 48 hrs by Western blot analysis; type: functional, cell-based; method in brief: as §1
MDA-MB-231 [24] = test: Induction of apoptosis in human MDA-MB-231 cells assessed as caspase3 cleavage at 10 to 30 uM after 48 hrs by Western blot analysis; type: functional, cell-based; method in brief: as §1
MDA-MB-231 [25] = test: Induction of apoptosis in human MDA-MB-231 cells assessed as upregulation of Bax level at 10 to 30 uM after 48 hrs by Western blot analysis; type: functional, cell-based; method in brief: as §1
MDA-MB-231 [26] = test: Induction of apoptosis in human MDA-MB-231 cells assessed as downregulation of p65 NF-kappaB level at 10 to 30 uM after 48 hrs by Western blot analysis; type: functional, cell-based; method in brief: as §1
MDA-MB-231 [27] = test: Induction of apoptosis in human MDA-MB-231 cells assessed as upregulation of cleaved PARP level at 10 to 30 uM after 48 hrs by Western blot analysis; type: functional, cell-based; method in brief: as §1

C=C1C(=O)[C@@]23[C@@H]4OC(C)(C)O[C@]25OC[C@]2(C=CC(=O)C(C)(C)[C@H]2[C@@H]5O)[C@@H]3CC[C@@H]14
Activity (MDA-MB-231 [1]): 0.3%
Activity (MDA-MB-231 [2]): 39.1%
Activity (MDA-MB-231 [3]): Dose-dependent effect
Activity (MDA-MB-231 [4]): Active
Activity (MDA-MB-231 [5]): 16.55%
Activity (MDA-MB-231 [6]): 83.05%
Activity (MDA-MB-231 [7]): 52.3%
Activity (MDA-MB-231 [8]): 0.55%
IC50 (MDA-MB-231 [9]): 5.6 µM
Activity (Mus musculus): Non-toxic
Activity (MDA-MB-231 [10]): Active
Activity (MDA-MB-231 [11]): 11.35%
IC50 (cells): 6.02 µM
Activity (MDA-MB-231 [12]): 73%
Activity (MDA-MB-231 [13]): 10.15%
IC50 (HMEC): 10.2 µM
Activity (MDA-MB-231 [14]): Dose-dependent effect
Activity (MDA-MB-231 [15]): Active
Activity (MDA-MB-231 [16]): 8.3%
Activity (MDA-MB-231 [17]): 0.3%
TGI (MDA-MB-231 [18]): Active
IC50 (MCF7): 0.98 µM
Activity (MDA-MB-231 [19]): Dose-dependent effect
inhibition (MDA-MB-231 [20]): Active
Activity (MDA-MB-231 [21]): 5.05%

C=C1C(=O)[C@@]23C(=O)[C@@H](O)[C@@H]4C(C)(C)[C@@H]5OC[C@]4(C(=O)/C5=C\O)[C@@H]2CC[C@@H]1[C@H]3O
IC50 (MDA-MB-231 [9]): > 30 µM
IC50 (MCF7): > 30 µM

C=C1C(=O)[C@@]23[C@@H]4OC(C)(C)O[C@]25OC[C@]2(C(=O)C=CC(C)(C)[C@H]2[C@@H]5O)[C@@H]3CC[C@@H]14
IC50 (MDA-MB-231 [9]): 3.49 µM
IC50 (HMEC): 5.11 µM
IC50 (MCF7): 0.56 µM

C=C1C(=O)[C@]23[C@H](O)[C@H]1CC[C@H]2[C@]12C=CC(=O)C(C)(C)[C@H]1[C@H](O)[C@@]3(O)OC2
IC50 (MDA-MB-231 [9]): 9.39 µM
IC50 (HMEC): 10.1 µM
IC50 (MCF7): 3.48 µM

C=C1C(=O)[C@]23[C@H](O)[C@H]1CC[C@H]2[C@@]12CO[C@]3(O)[C@@H](O)[C@@H]1C(C)(C)C=CC2=O
IC50 (MDA-MB-231 [9]): 2.23 µM
IC50 (cells): 5.82 µM
IC50 (HMEC): 4.95 µM
IC50 (MCF7): 1.31 µM

C=C1C(=O)[C@]23[C@H](O)[C@H]1CC[C@H]2[C@@]12CO[C@]3(O)[C@@H](O)[C@@H]1C(C)(C)CC[C@@H]2O [ORIDONIN]
Activity (MDA-MB-231 [22]): Active
Activity (MDA-MB-231 [23]): Active
Activity (MDA-MB-231 [24]): inactive
IC50 (MDA-MB-231 [9]): 28 µM
Activity (MDA-MB-231 [25]): Active
IC50 (cells): > 30 µM
Activity (MDA-MB-231 [26]): Active
Activity (MDA-MB-231 [27]): Active
IC50 (HMEC): 5.6 µM
IC50 (MCF7): 4.36 µM

C=C1C(=O)[C@@]23C(=O)[C@@H](O)[C@@H]4C(C)(C)[C@@H]5OC[C@]4(C(=O)/C5=C/OC)[C@@H]2CC[C@@H]1[C@H]3O
IC50 (MDA-MB-231 [9]): > 30 µM
IC50 (MCF7): 10.2 µM

C=C1C(=O)[C@@]23[C@@H]4OC(C)(C)O[C@]25OC[C@]2(C(=O)C(C=O)=CC(C)(C)[C@H]2[C@@H]5O)[C@@H]3CC[C@@H]14
Activity (MDA-MB-231 [1]): 0.25%
Activity (MDA-MB-231 [2]): 36.1%
Activity (MDA-MB-231 [3]): Dose-dependent effect
Activity (MDA-MB-231 [4]): Active
Activity (MDA-MB-231 [5]): 19.25%
Activity (MDA-MB-231 [6]): 84.95%
Activity (MDA-MB-231 [7]): 52.25%
Activity (MDA-MB-231 [8]): 0.2%
IC50 (MDA-MB-231 [9]): 3.46 µM
Activity (MDA-MB-231 [10]): Active
Activity (MDA-MB-231 [11]): 11.7%
IC50 (cells): 6.55 µM
Activity (MDA-MB-231 [12]): 69.55%
Activity (MDA-MB-231 [13]): 10.95%
IC50 (HMEC): 4.51 µM
Activity (MDA-MB-231 [14]): Dose-dependent effect
Activity (MDA-MB-231 [15]): Active
Activity (MDA-MB-231 [16]): 11.2%
Activity (MDA-MB-231 [17]): 0.45%
IC50 (MCF7): 1.28 µM
Activity (MDA-MB-231 [19]): Dose-dependent effect
inhibition (MDA-MB-231 [20]): Active
Activity (MDA-MB-231 [21]): 3.15%
